According to ChEMBL document CHEMBL1147759, “Substituted indanylacetic acids as PPAR-alpha-gamma activators” (Bioorg Med Chem Lett, 2006):

Tests used:
[1] = target: T1, Peroxisome proliferator-activated receptor gamma (Homo sapiens, UniProt P37231); experiment: Activity against PPAR gamma in human by FRET assay
T1 sequence (P37231 whole entry): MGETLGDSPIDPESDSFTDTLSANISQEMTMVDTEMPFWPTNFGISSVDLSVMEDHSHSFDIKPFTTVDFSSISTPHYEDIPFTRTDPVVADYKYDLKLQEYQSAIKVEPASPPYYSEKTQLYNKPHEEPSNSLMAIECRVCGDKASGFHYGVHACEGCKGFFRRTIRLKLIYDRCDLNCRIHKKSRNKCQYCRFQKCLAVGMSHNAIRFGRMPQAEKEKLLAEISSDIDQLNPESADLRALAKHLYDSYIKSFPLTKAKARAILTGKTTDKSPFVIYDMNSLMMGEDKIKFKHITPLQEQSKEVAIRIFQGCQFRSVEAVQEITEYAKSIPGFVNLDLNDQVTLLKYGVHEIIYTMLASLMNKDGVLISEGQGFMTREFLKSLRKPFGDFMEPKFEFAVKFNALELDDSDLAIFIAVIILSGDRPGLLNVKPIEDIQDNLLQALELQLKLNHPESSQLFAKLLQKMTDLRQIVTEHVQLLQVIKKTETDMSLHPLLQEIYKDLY

[2] = target: T2, Peroxisome proliferator-activated receptor alpha (Homo sapiens, UniProt Q07869); experiment: Activity against PPAR alpha in human by FRET assay
T2 sequence (Q07869 whole entry): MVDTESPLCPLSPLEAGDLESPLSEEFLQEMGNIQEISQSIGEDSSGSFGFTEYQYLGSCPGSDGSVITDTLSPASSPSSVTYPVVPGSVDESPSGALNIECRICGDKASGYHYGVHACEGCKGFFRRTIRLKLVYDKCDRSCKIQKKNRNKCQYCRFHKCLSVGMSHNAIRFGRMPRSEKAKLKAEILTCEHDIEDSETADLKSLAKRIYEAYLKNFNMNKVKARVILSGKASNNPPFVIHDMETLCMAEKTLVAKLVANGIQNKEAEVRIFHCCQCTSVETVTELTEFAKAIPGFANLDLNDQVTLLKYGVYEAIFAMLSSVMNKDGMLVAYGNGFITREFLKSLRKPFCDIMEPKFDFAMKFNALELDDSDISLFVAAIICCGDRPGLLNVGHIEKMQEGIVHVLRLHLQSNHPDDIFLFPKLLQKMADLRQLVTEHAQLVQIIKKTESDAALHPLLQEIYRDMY
In short: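 Human PPAR-α ligand-binding domain (GST-tagged), incubated with compound, europium-labelled anti-GST antibody, biotinylated CREB-binding protein co-activator and streptavidin-APC. Time-resolved FRET read with excitation at 340 nm and emission at 615 and 640 nm. EC50 taken as the mean of at least three experiments.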

EC50 [1] [nM] | EC50 [2] [nM] | Compound
84 | 1130 | CCC(C(=O)O)C1CCc2cc(OCCc3nc(-c4ccc(OC)c(OC)c4)oc3C)ccc21 (configuration not stated)
43 | 46 | CCC(C(=O)O)C1CCc2cc(OCCc3nc(-c4ccc(C)c(F)c4)oc3C)ccc21 (configuration not stated)
523 | 204 | CCC(C(=O)O)C1CCc2cc(OCCc3nc(Cc4ccc(F)cc4)oc3C)ccc21 (configuration not stated)
> 10000 | 327 | CCC(C(=O)O)C1CCc2cc(OCCc3nc(-c4ccccc4)oc3C)c(C(C)=O)cc21 (configuration not stated)
738 | 5480 | CCC(C(=O)O)C1CCc2cc(OCCc3nc(-c4ccc(Cl)cc4Cl)oc3C)ccc21 (configuration not stated)
45 | 65 | CCC(C(=O)O)C1CCc2cc(OCCc3nc(-c4ccc(C)cc4)oc3C)ccc21 (configuration not stated)
49 | 559 | CCC(C(=O)O)C1CCc2cc(OCCc3nc(-c4ccccc4F)oc3C)ccc21 (configuration not stated)
> 10000 | 181 | CCC(C(=O)O)C1CCc2cc(OCCc3nc(-c4ccccc4)oc3C)c(Br)cc21 (configuration not stated)
21 | 171 | CCC(C(=O)O)C1CCc2cc(OCCc3nc(-c4cccc(C(F)(F)F)c4)oc3C)ccc21 (configuration not stated)
19 | 240 | CCC(C(=O)O)C1CCc2cc(OCCc3nc(-c4ccc(C(C)(C)C)cc4)oc3C)ccc21 (configuration not stated)
77 | 75 | CCC(C(=O)O)C1CCc2cc(OCCc3nc(-c4ccc(F)c(C)c4)oc3C)ccc21 (configuration not stated)
> 10000 | > 10000 | CC[C@@H](C(=O)O)[C@H]1CCc2cc(OCCc3nc(-c4ccc(C)cc4)oc3C)ccc21
40 | 109 | CCc1ccc(-c2nc(CCOc3ccc4c(c3)CCC4C(CC)C(=O)O)c(C)o2)cc1 (configuration not stated)
34 | 271 | CCC(C(=O)O)C1CCc2cc(OCCc3nc(-c4cccc(C)c4)oc3C)ccc21 (configuration not stated)
168 | 45 | CCC(C(=O)O)C1CCc2cc(OCCc3nc(-c4ccccc4)oc3C)c(-c3ccc(Cl)cc3)cc21 (configuration not stated)
42 | 199 | CCC(C(=O)O)C1CCc2cc(OCCc3nc(-c4ccc(OC)cc4)oc3C)ccc21 (configuration not stated)
6 | 62 | CC[C@H](C(=O)O)[C@@H]1CCc2cc(OCCc3nc(-c4ccccc4)oc3C)ccc21
> 10000 | 1520 | CC[C@@H](C(=O)O)[C@@H]1CCc2cc(OCCc3nc(-c4ccc(C)cc4)oc3C)ccc21
46 | 354 | CCc1oc(-c2ccccc2)nc1CCOc1ccc2c(c1)CCC2C(CC)C(=O)O (configuration not stated)
19 | 26 | CC[C@H](C(=O)O)[C@H]1CCc2cc(OCCc3nc(-c4ccccc4)oc3C)ccc21
46 | 94 | CC[C@H](C(=O)O)[C@@H]1CCc2cc(OCCc3nc(-c4ccc(F)cc4)oc3C)ccc21

EC50 [1] [nM] | EC50 [2] [nM] | Compound
83 | 48 | CC[C@H](C(=O)O)[C@H]1CCc2cc(OCCc3nc(-c4ccc(C)cc4)oc3C)ccc21
294 | 127 | CCC(C(=O)O)C1CCc2cc(OCCc3nc(-c4ccccc4)oc3C)c(Cl)cc21 (configuration not stated)
290 | 58 | CCC(C(=O)O)C1CCc2cc(OCCc3nc(-c4ccccc4)oc3C)c(-c3ccccc3)cc21 (configuration not stated)
347 | > 10000 | CCC(C(=O)O)C1CCc2cc(OCCc3nc(-c4ccccc4)oc3C(C)C)ccc21 (configuration not stated)
225 | 63 | CC[C@@H](C(=O)O)[C@H]1CCc2cc(OCCc3nc(-c4ccc(Cl)c(Cl)c4)oc3C)ccc21
16 | 82 | CCCCc1ccc(-c2nc(CCOc3ccc4c(c3)CCC4C(CC)C(=O)O)c(C)o2)cc1 (configuration not stated)
32 | 38 | CCC(C(=O)O)C1CCc2cc(OCCc3nc(-c4ccc(C)c(C)c4)oc3C)ccc21 (configuration not stated)
368 | 523 | CCC(C(=O)O)C1CCc2cc(OCCc3nc(-c4c(F)cccc4F)oc3C)ccc21 (configuration not stated)
104 | 53 | CCC(C(=O)O)C1CCc2cc(OCCc3nc(COc4ccc(Cl)cc4)oc3C)ccc21 (configuration not stated)
> 10000 | 868 | CC[C@@H](C(=O)O)[C@H]1CCc2cc(OCCc3nc(-c4ccc(F)cc4)oc3C)ccc21
46 | 57 | CC[C@H](C(=O)O)[C@@H]1CCc2cc(OCCc3nc(-c4ccc(Cl)c(Cl)c4)oc3C)ccc21
605 | > 10000 | CC[C@@H](C(=O)O)[C@H]1CCc2cc(OCCc3nc(-c4ccccc4)oc3C)ccc21
247 | 1170 | CCC(C(=O)O)C1CCc2cc(OCCc3nc(-c4cc(C(F)(F)F)cc(C(F)(F)F)c4)oc3C)ccc21 (configuration not stated)
95 | 350 | CC[C@@H](C(=O)O)[C@@H]1CCc2cc(OCCc3nc(-c4ccccc4)oc3C)ccc21
22 | 119 | CCC(C(=O)O)C1CCc2cc(OCCc3nc(-c4ccc(C(C)C)cc4)oc3C)ccc21 (configuration not stated)
43 | 3280 | CCC(C(=O)O)C1CCc2cc(OCCc3nc(-c4ccc(-c5ccccc5)cc4)oc3C)ccc21 (configuration not stated)
206 | 92 | CCC(C(=O)O)C1CCc2cc(OCCc3nc(-c4ccc(Cl)cc4)oc3C)ccc21 (configuration not stated)
61 | 336 | CCC(C(=O)O)C1CCc2cc(OCCc3nc(-c4cccc(F)c4)oc3C)ccc21 (configuration not stated)
104 | 1000 | Cc1oc(-c2ccccc2)nc1CCOc1ccc2c(c1)CCC2C(C)C(=O)O (configuration not stated)
153 | 637 | CCC(C(=O)O)C1CCc2cc(OCCc3nc(-c4ccccc4C)oc3C)ccc21 (configuration not stated)
205 | 58 | CCC(C(=O)O)C1CCc2cc(OCCc3nc(-c4ccc(C(F)(F)F)cc4)oc3C)ccc21 (configuration not stated)

Compound | EC50 [1] [nM] | EC50 [2] [nM]
CCC(C(=O)O)C1CCc2cc(OCCc3nc(-c4ccc5c(c4)OCO5)oc3C)ccc21 (configuration not stated) | 14 | 354
CCC(C(=O)O)C1CCc2cc(OCCc3nc(COc4ccccc4)oc3C)ccc21 (configuration not stated) | 45 | 61
CCC(C(=O)O)C1CCc2cc(OCCc3nc(-c4ccccc4)oc3C)c(-c3ccc(OC)cc3)cc21 (configuration not stated) | 124 | 23
CCC(C(=O)O)C1CCc2cc(OCCc3nc(-c4cccc(OC)c4)oc3C)ccc21 (configuration not stated) | 1 | 254
CCC(C(=O)O)C1CCc2cc(OCCc3nc(-c4ccco4)oc3C)ccc21 (configuration not stated) | 396 | 745
CCC(C(=O)O)C1CCc2cc(OCCc3nc(C4CCCCC4)oc3C)ccc21 (configuration not stated) | 136 | 111
CCC(C(=O)O)C1CCc2cc(OCCc3nc(C4CCCC4)oc3C)ccc21 (configuration not stated) | 212 | 202
CCC(C(=O)O)C1CCc2cc(OCCc3nc(-c4ccc5c(c4)OCC5)oc3C)ccc21 (configuration not stated) | 6 | 65
CCC(C(=O)O)C1CCc2cc(OCCc3nc(-c4cc(C)on4)oc3C)ccc21 (configuration not stated) | 762 | 827
CCC(C(=O)O)C1CCc2cc(OCCc3nc(-c4ccccc4)oc3-c3ccccc3)ccc21 (configuration not stated) | 617 | > 10000
CCC(C(=O)O)C1CCc2cc(OCCc3nc(-c4cc5ccccc5s4)oc3C)ccc21 (configuration not stated) | 37 | 287
CCC(C(=O)O)C1CCc2cc(OCCc3nc(-c4ccc5ccccc5c4)oc3C)ccc21 (configuration not stated) | 16 | 104
CCC(C(=O)O)C1CCc2cc(OCCc3nc(Cc4ccccc4)oc3C)ccc21 (configuration not stated) | 330 | 718
CCC(C(=O)O)C1CCc2cc(OCCc3nc(-c4cccc5ccccc45)oc3C)ccc21 (configuration not stated) | 113 | 451
